Assay outcomes: PubChem BioAssay, several laboratories
KCNQ1 inh = human KCNQ1 channel inhibition; P51787; CHO-K1 KCNQ1, FluxOR thallium flux fluorescence; hits give high values; B-score at 10 µM; 310,000 compounds, 1.3% hits; AID 2642;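 active means compounds whose thallium flux B-score, printed positive for inhibition, exceeds three library SD while starting fluorescence stays within three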;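 further: channel opened by potassium depolarization with thallium stimulus after 20 min compound exposure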
Target sequence (P51787 whole entry, looked up): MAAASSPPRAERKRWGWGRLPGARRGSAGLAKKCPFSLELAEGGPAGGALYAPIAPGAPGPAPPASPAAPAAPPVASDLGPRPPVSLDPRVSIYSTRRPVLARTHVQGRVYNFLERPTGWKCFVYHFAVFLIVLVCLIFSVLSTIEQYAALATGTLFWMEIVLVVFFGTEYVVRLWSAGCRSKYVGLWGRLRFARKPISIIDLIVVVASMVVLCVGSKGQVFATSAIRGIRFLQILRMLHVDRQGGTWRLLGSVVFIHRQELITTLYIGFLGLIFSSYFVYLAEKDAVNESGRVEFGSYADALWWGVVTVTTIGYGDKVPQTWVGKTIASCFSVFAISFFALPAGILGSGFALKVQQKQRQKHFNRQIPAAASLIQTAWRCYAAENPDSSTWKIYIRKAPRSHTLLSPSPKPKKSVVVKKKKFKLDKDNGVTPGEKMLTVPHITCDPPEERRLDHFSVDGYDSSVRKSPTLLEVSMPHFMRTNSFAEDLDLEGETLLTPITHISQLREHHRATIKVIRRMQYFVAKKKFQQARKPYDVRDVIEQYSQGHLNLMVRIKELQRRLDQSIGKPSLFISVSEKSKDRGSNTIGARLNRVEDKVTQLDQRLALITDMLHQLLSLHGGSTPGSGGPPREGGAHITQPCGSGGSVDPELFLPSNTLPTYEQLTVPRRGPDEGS
KCNK9 inh = blocks the human KCNK9 two-pore domain potassium channel; 310,000 compounds, 1.2% hits; HEK293 KCNK9, FluxOR thallium flux fluorescence; hits give low values; Q9NPC2; B-score at 10 µM;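 active means ratio B-score over 3 SD below the library mean, with starting fluorescence within 5 SD of its mean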;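 further: negative B-score means less thallium flux so channel inhibition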
Cl transport mod = modulates chloride dependent transport by human KCC2 | KCC2 cells, thallium flux FluoZin-2 fluorescence | B-score of Tl+ flux slope (higher = more flux/activation; lower = inhibition) at 10 µM | AID 1456 | 190,000 compounds, 2.2% hits | Q9H2X9;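 active means thallium flux slope and its plate-corrected score both differing from the plate sample mean at a set confidence after two filtering rounds, in either direction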;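 further: slope of fluorescence scaled to starting intensity during 10 to 20 s after thallium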
KCNQ1 act = human KCNQ1 channel potentiation or activation; P51787; CHO-K1 KCNQ1, thallium flux FluxOR fluorescence; hits give high values; B-score at 10 µM; 310,000 compounds, 0.35% hits;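 active means fluorescence ratio B-score, a plate-corrected score, at least three library SD, with initial intensity B-score within 5 SD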
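Assay system: CHO-K1 cells stably expressing KCNQ1. Medium: assay buffer for compound exposure, DMSO matched across wells. Timing: 37 °C overnight plating, 90-min dark dye load, 20-min compound pretreatment. Signal: kinetic FluxOR fluorescence, 10 s baseline plus 110 s post-stimulus.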
KCNK3 block = human KCNK3 channel inhibition, primary screen; O14649; CHO-KCNK3 thallium flux, FluxOR fluorescence; hits give low values; B-score at 10 µM; 340,000 compounds, 0.84% hits; AID 602410;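 active means B-score under library mean minus 4 SD, starting fluorescence ratio at most library mean plus 5 SD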;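 further: more negative B-score means stronger inhibition of thallium flux through KCNK3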
hERG rescue = shields human hERG channel from block by proarrhythmic agents; activation (rescue from dofetilide block), less the hit threshold, % at 10 µM; CHO-hERG, FluxOR thallium flux, dofetilide IC70 present; 310,000 compounds, 0.51% hits; Q12809; AID 1511;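 active means activation above the mean of controls blocked by dofetilide plus 5 SD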;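 further: thallium influx through hERG after potassium depolarization seen as dye fluorescence rise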
KCNK3 confirm = confirmation of human KCNK3 two-pore domain potassium channel inhibitors. shares compounds with KCNK3 block. CHO-KCNK3 thallium flux, FluxOR fluorescence; 0% buffer, 100% carvedilol maximal block. ratio percent of control, % at 10 µM. 2,400 compounds, 99% hits. AID 651638;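 active means ratio percent of control, averaged over triplicates, above buffer control mean plus 5 SD, cut at about 64% in these data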;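 further: ratio is the fluorescence rise from min to max over baseline after thallium stimulus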
KCNK3 uninduced = activity in cells without induced KCNK3 expression. 2,400 compounds, 40% hits. thallium flux ratio (lower = more inhibition) at 10 µM. non-induced KCNK3 parental cells, FluxOR thallium flux; hits give low values. shares compounds with KCNK3 block;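 active means thallium flux ratio, averaged over three wells, more than 5 SD below the buffer control mean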;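 further: host cells are CHO cells without KCNK3 induction; ratio is peak minus trough fluorescence over baseline then normalized to buffer controls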
The depositor's hits bear a star; i = inactive; / = not tested or not shown. Hits are enriched below; roughly 4.1% of the tested compounds scored in any of these assays.

SMILES | KCNQ1 inh | KCNK9 inh | Cl transport mod | KCNQ1 act | KCNK3 block | hERG rescue | KCNK3 confirm | KCNK3 uninduced
CCOC(=O)c1c(C)oc2ccc(OCc3cc(C(=O)OC)oc3C)cc12 | i | i | / | i | -10* | -4 | 103* | 0.16*
CC(C)C1N=C(c2ccc3c(c2)OCO3)CC(c2ccccc2O)N1 (stereo not drawn) | i | i | -1.5 | i | i | -17 | / | /
CC(=O)Nc1cccc(NC(=O)CSc2ncc(-c3ccc(Cl)cc3)n2Cc2ccco2)c1 | 7* | i | -0.85 | i | -11* | -27 | 119* | 0.14*
COc1cc2c(cc1OC)C(c1cccs1)N(C(=S)NC(C)C)CC2 (stereo not drawn) | i | i | -2.3 | i | -11* | -16 | 94* | i
COc1ccc(-c2csc3ncnc(N4CCN(c5ccc(OC)cc5)CC4)c23)cc1 | i | i | / | i | -11* | -15 | 92* | i
O=C(Nc1ccccc1N1CCN(c2ccccc2)CC1)c1ccccc1 | i | i | -0.78 | i | -9.5* | -4 | 113* | 0.13*
O=C(O)c1cc(S(=O)(=O)N2CCOCC2)c[nH]1 | / | / | / | / | i | / | / | /
Cc1nnc(SCC(=O)N2CCC(c3noc4ccc(F)cc34)CC2)s1 | i | i | / | i | i | -11 | / | /
O=C(Nc1ccc(Cl)cc1)N(Cc1cccs1)Cc1cccs1 | i | i | 1.3 | i | -12* | -4 | 130* | i
O=C(COC(=O)c1cccc(F)c1)NC(=O)NCc1ccccc1 | / | / | / | / | i | / | / | /
CCCCNC(=O)c1onc(CSc2ccccc2)c1C(=O)O | i | i | 0.22 | i | i | -11 | / | /
Clc1ccc(SCCOCCN2CCCCC2)cc1 | i | i | 1 | i | i | -6 | / | /
CCOC(=O)c1cc(C#N)c(SCC(=O)c2cc(C#N)c(SC)nc2C)nc1C | i | i | / | i | -11* | -1 | 107* | 0.14*
CCOc1ccc(OCC)c(S(=O)(=O)n2cnc(C)c2)c1 | i | i | / | i | -8.8* | -9 | 82* | i
CCn1c(CCC(=O)N(C)CC(=O)Nc2cccc(F)c2)nc2cc(S(=O)(=O)N(C)C)ccc21 | i | i | / | i | i | -10 | / | /
COc1ccccc1OCC(=O)N(Cc1nc(-c2ccc(Cl)cc2)no1)C(C)C | i | i | 0.072 | i | i | -8 | / | /
COc1ccc(S(=O)(=O)N(C)c2ccc(C(=O)Nc3cccnc3)cc2)cc1 | i | i | / | i | i | -10 | / | /
COc1nc2ccccc2nc1N1CCN(c2ccc(F)cc2)CC1 | i | i | / | i | -9.8* | -1 | 113* | i
CCCCCCCCC(=O)Nc1cc(C)ccc1OC | i | i | -0.67 | i | -11* | -13 | 103* | i
CCS(=O)c1ccccc1C(=O)OCC(=O)Nc1cccc(S(=O)(=O)N2CCCCC2)c1 (stereo not drawn) | / | / | / | / | i | / | / | /
O=C(CCSc1ccccc1)Nc1nc2c(s1)COc1ccccc1-2 | i | i | 0.5 | i | -9.4* | -21 | 105* | i
CCN(CC)CC(=O)Nc1ccc2c(c1)N(C(=O)CN(CC)CC)c1ccccc1CC2 | i | i | / | i | i | -6 | / | /
CC/C(=N/NC(=O)c1ccccc1O)c1c(C)[nH]n(-c2ccccc2)c1=O | i | i | / | i | i | -22 | / | /
CCN(CC)c1ccc(/C=c2/sc3nnc(-c4ccccc4C)n3c2=O)cc1 | i | i | i | i | i | -15 | / | /
COc1ccc(/C=C2\COc3ccccc3C2=O)c(OC)c1 | i | i | / | i | -9.6* | -12 | 121* | i
SMILES | KCNQ1 inh | KCNK9 inh | Cl transport mod | KCNQ1 act | KCNK3 block | hERG rescue | KCNK3 confirm | KCNK3 uninduced
CCN(C(=O)CSc1nc2ccccc2c(=O)n1Cc1ccc(C)cc1)C1CCS(=O)(=O)C1 (stereo not drawn) | i | i | / | i | -9.5* | -12 | 97* | i
CC1(C)Cc2c(cnn2-c2ccccc2)C(NC(=O)CCN2CCCC2=O)C1 (stereo not drawn) | i | i | / | i | i | -3 | / | /
Oc1ccccc1/C=N/Nc1cccc2cccnc12 | i | i | -0.014 | i | -11* | -9 | 98* | i
COc1ccccc1/C=C1\SC(=S)N(N2C(=O)CCCC2=O)C1=O | i | i | -0.019 | i | -9.4* | -12 | 105* | i
COc1ccc2c(c1)CCCC21NC(=O)N(CC(=O)NCc2cccs2)C1=O (stereo not drawn) | / | / | / | / | i | / | / | /
COc1ccc(CNCC(O)(c2ccc(Cl)cc2)c2ccc(Cl)cc2)cc1 | i | i | / | i | -9.3* | -38 | 131* | i
CN(CC(=O)Nc1ccccc1Cl)C(=O)CN1C(=O)NC(c2ccccc2)(c2ccccc2)C1=O | / | / | / | / | i | / | / | /
CCOC(=O)c1c(O)c2ccccc2n(CC)c1=O | i | i | -0.59 | i | i | 1 | / | /
Cc1ccc(-n2nnnc2/C=C\Nc2cc(C)on2)cc1 | i | i | -0.13 | i | i | -4 | / | /
CCOC(=O)C1CCN(C(=O)c2ccc(S(=O)(=O)Nc3ccccc3Cl)cc2)CC1 | / | / | / | / | i | / | / | /
CCOc1ccc(C2c3c(oc4ccccc4c3=O)C(=O)N2c2ccc(C)cn2)cc1OC (stereo not drawn) | i | i | 0.24 | i | -11* | -5 | 99* | i
O=C(COC(=O)c1ccccc1)NCc1ccco1 | i | i | / | i | i | -3 | / | /
COc1ccccc1C(=O)Nc1cc(Cl)ccc1O | i | i | 1.1 | i | i | -5 | / | /
COc1ccc(Cl)cc1NC(=O)CN(C)CC(=O)Nc1ccccc1C(F)(F)F | i | i | 0.0064 | i | -9.1* | -21 | 102* | i
O=C(CCNS(=O)(=O)c1ccccc1F)N1CCN(C(c2ccccc2)c2ccccc2)CC1 | i | -7.4* | / | i | -8.9* | -14 | 101* | i
O=C(O)CC/C(=C/c1cccc(NC(=O)c2ccccc2Cl)c1)c1nc2ccccc2s1 | / | / | / | / | i | / | / | /
CCOC(=O)c1cccc(N2C(=O)C3C(C2=O)C2C=CC3C23CC3)c1 (stereo not drawn) | i | i | 0.63 | i | -18* | -8 | 92* | i
Cc1nc(CN(C)C(=O)CC2C(=O)NCCN2Cc2ccc(-c3ccccc3)cc2)cs1 (stereo not drawn) | i | i | / | i | i | -10 | / | /
CCCn1c(=O)c(C(=O)Nc2ccccc2C(=O)OC)c(O)c2ccccc21 | i | i | -0.72 | i | -9.6* | -3 | 98* | i
Clc1ccc(CNc2ncnc3[nH]ncc23)cc1Cl | / | / | / | / | i | / | / | /
